# In PMC7193547 (Environmental Science & Technology, 2018):
# Like-named read-outs stand apart in the source and are kept apart here.
# Columns and labels:
# [1] = assay type: physicochemical; details: not told
# [2] = tested on: single bacterial cell
# Summary of the method: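 Calculated rather than measured: the liposome-derived Papp was scaled to a single cell using an estimated cell surface area of ≈3 μm² and membrane thickness δ (one 4 nm membrane for Gram-positive, two 4 nm membranes for Gram-negative), giving a concentration-gradient-dependent influx.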
# [3] = tested on: Ochrobactrum sp. FrEM; assay: Biodegradation of glyphosate by Ochrobactrum sp. FrEM; assay type: cell-based; details: after 4.5 days, OD600 ≈ 0.8, 30 °C, pH 7
# [4] = tested on: active glyphosate transporter; details: cited from earlier work
smiles,measurement,setting,value
"O=C(O)CNCP(=O)(O)O [glyphosate, N-(phopshomethyl)glycine]",Papp at 20 mM,[1]; pH 4.1,420 ×10⁻⁶ cm/s
same,Papp at 20 mM,[1]; pH 7,37 ×10⁻⁶ cm/s
same,calculated maximum membrane permeation rate (dnout/dt)cell-perm-max,[2]; glyphosate concentration of 1 μM,−6.5 × 10^–22 mol·s^–1·cell^–1
same,calculated maximum membrane permeation rate (dnout/dt)cell-perm-max,"[2]; pH 7, 0.12 mM glyphosate, compared with Ochrobactrum sp. FrEM",−7.5 × 10^–20 mol·s^–1·cell^–1
same,calculated maximum membrane permeation rate (dnout/dt)cell-perm-max,"[2]; pH 7, 3 mM glyphosate, [Sin] = 0, compared with Achromobacter sp. MPS 12A",−1.9 × 10^–18 mol·s^–1·cell^–1
same,maximum permeation rate higher than degradation rate,"[2]; pH 7, 3 mM, versus degradation rate of Achromobacter sp. MPS 12A",2 orders of magnitude
same,maximum glyphosate degradation rate (dn/dt)deg-cell,[3],−1.7 × 10^–21 mol·s^–1·cell^–1
same,uptake rate of active glyphosate transporter (dnout/dt)cell-transport,[4],−1.8 × 10^–21 mol·s^–1·cell^–1
same,Km,[4]; read-out: affinity constant KM for glyphosate uptake,125 µM
